The data set relates to MS2 coat protein. Description: apparent Kd, MS2 coat protein; higher = weaker binding; RNA-MaP array; FMN 200 µM where present. The essentials: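 Stalled E. coli RNA polymerase produced the designs on Illumina sequencing-chip clusters. SNAP-549-labelled MS2 coat protein was added from 0.7 or 1.5 nM, doubling to 3 µM, without and then with constant ligand, in 100 mM Tris-HCl pH 7.5, 80 mM KCl, 4 mM MgCl2, BSA, DTT, yeast tRNA and Tween-20. The apparent Kd is the median of filtered per-cluster fits of green signal normalised to red-channel RNA signal and control-cluster median Fmax.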

The mark [1] stands for this setting: designed as: ON switch for flavin mononucleotide, no ligand.
The mark [2] stands for this setting: ligand present: flavin mononucleotide, designed as: ON switch for flavin mononucleotide.
The mark [3] stands for this setting: designed as: OFF switch for flavin mononucleotide, no ligand.
The mark [4] stands for this setting: ligand present: flavin mononucleotide, designed as: OFF switch for flavin mononucleotide.

Take “UUAAUUAAUUAAUUAUACAUGAGGAUCACCCAUGUAAGUGAUCAGGAUAUCAGCUCGAUUAGAGCUGAGAAGGGAUCCAUGUAA”: the “apparent Kd” value reads like this: under setting [1], 109 nM; under setting [2], 81.3 nM.
The corresponding values for “GGGUACAUCGGAGGAUAUCAUGUAAAUACAUGAGGAUCACCCAUGUCGAUGGAGACAUCGGAGAUUGAGAAGGCCGUUGUACCG” are 168 nM and 9.18 nM.
The matching figures for “AAUUAAUUAAUACAUGAGGAUCACCCAUGUAAUUAUUAGAUCAAGGAUAUCAGCUCGAUUAGAGCUGAGAAGGUGAUCACAUGU”: 412 nM and 102 nM.
Turning to “GUCAGCUCGUCAGGAUAUACAUGAUAGAUCGAUUAAUUAAUUAAUUUAACAUGAGGAUCACCCAUGUAGAAGGGACGAGCUGAU”, the “apparent Kd” value came out at 109 nM under setting [3] and 84.2 nM under setting [4].
The matching figures for “ACGGCAGUCAGAGGAUAUGGUUACAUGAGGAUCACCCAUGUCAAGGGUCUAAUUAGGUAUAACUACCAGAAGGCUGAAGGCCUA”: 64.5 nM and 102 nM.
Regarding “AUGAGAAAAGCAGGAUAUCUAUUGUCUCAGAAACAUGAGGAUCACCCAUGUAGAGAAGGGCUAAGACUGACUCUUCGGAGUUGA”, the “apparent Kd” value under setting [3] turned out to be 10.6 nM and the “apparent Kd” value under setting [4] was found to be 9.46 nM.
In the case of “CAGCGAAAGUAGAAGGCAGUACUGAUACAGUACUGAGGAUAUACAUGAGGAUCACCCAUGUCCUUCAGCUGGAAAUAAAUAAAA”, the “apparent Kd” value is, setting by setting: under setting [3], 5.9 nM; under setting [4], 50.9 nM.
As to “GGUCGUCACAUUAACAUGAGGAUCACCCAUGUAAAAUAACAUGAGGAUAUGCAUCCUAAUUGGAUGCAGAAGGCAUGGACGACC”, the “apparent Kd” value under setting [1] amounted to 7.86 nM and the “apparent Kd” value under setting [2] is 6.02 nM.
As for “GUAUACGAUGAGGAUAUAUGAUAUCAAAGCAUCAUAGAAGGCAUCACAUGAGGAUCACCCAUGUGAUCUUCUAG”, the “apparent Kd” value by setting is: under setting [3], 15.7 nM; under setting [4], 52.6 nM.
In the case of “AAUCUGUAGCAGAAGGUCAUUUUUAUAAAUAAGCUGGUGACAUGAGGAUCACCCAUGUAAAGGUUGAAGGAUAUGCAUUCUAUU”, the “apparent Kd” value under setting [3] was found to be 90.5 nM and the “apparent Kd” value under setting [4] was 343 nM.
The corresponding values for “AGCGGCGCAGACCACCGCAAAACCAGAAGGACAUGAGGAUCACCCAUGUAACAAAACAGGGCGAUGUAGGAUAUGGCAAACCCA” are 16.3 nM and 18.8 nM.
The corresponding values for “AUCUAGUCAGGAUAUCGUACAAUAUGGAAAACAUAGAGGUACGAGAAGGGACAUGAGGAUCACCCAUGUAAAAC” are 36.2 nM and 38 nM.
As for “GGUUGUCAUCGUCAUCCUUUCUGUACAUGAGGAUCACCCAUGUAGGAUAUGCUGCUCUCGGUGUGGCAGAAGGGCGUGUGUCUU”, the “apparent Kd” value reads like this: under setting [3], 34.2 nM; under setting [4], 37.6 nM.
“CGCUACGUUUCGUAGCAGUGUCAUCGAGAAGGCCCUGACAUGAGGAUCACCCAUGUUCCUGAAAAGGAGGAUAUCGAUGAUACA”: the “apparent Kd” value reads like this: under setting [1], 8.86 nM; under setting [2], 7.04 nM.
“GUGCCUUGGGAGAAGGCCCAAUGCAAAGCAUAGGGAGGAUAUUCAUAUAAUAAAUAAACAUGAGGAUCACCCAUGUGGCACAAA”: the “apparent Kd” value is, setting by setting: under setting [1], 479 nM; under setting [2], 33.3 nM.
For “CGGGAUUCCUGAGGAUAUGGAGCUGUCUACCUGGGCGACAUGAGGAUCACCCAUGUAGAACGCCUCCAGAAGGCAGCGAGAUUG”, the “apparent Kd” value worked out at 27.3 nM under setting [3] and 23.8 nM under setting [4].
For “UUUGAGUUCCGAGGCCGCGAGUUCACAGAAGGCAUUAUUACAUGAGGAUCACCCAUGUGGGUACAUGAGGAUAUGUGAUAUGCG”, the “apparent Kd” value is 20.8 nM under setting [1] and 6.55 nM under setting [2].
The matching figures for “UUUACAUGAGGAUCACCCAUGUCUGUCACCCAUGUGUGCAAUCAGGAUAUGAUAUCAAUAAUAAAUUAGAAGGGAUAACAUGAG”: 73.5 nM and 100 nM.
The corresponding values for “UUAUGAUAGAUAGGAUAUACAAUGGAUUAAGAAGUAGAAGGAUCAAGUGGGAAAUGAACAUGAGGAUCACCCAUGUAAUAGGUU” are 127 nM and 83.5 nM.
Consider “GCCAUCGUAUGAGGAUAUGCUCCGGUUUCCGGAGCAGAAGGCAUGUCAUAAGACAUGAGGAUCACCCAUGUAGUUAAGAUGGCA”, for which the “apparent Kd” value is, setting by setting: under setting [1], 135 nM; under setting [2], 9.66 nM.

The term apparent Kd denotes the concentration giving half-maximal binding under the conditions of the assay.

(Values after the EternaBench riboswitch data.)
